Measured values: ChEMBL document CHEMBL4184296, “Novel inhibitors of Staphylococcus aureus RnpA that synergize with mupirocin” (Bioorg Med Chem Lett, 2018)
pIC50: −log10 of the molar value. Converted amounts (≈) assume the structure as drawn.

Legend:
[1] = Inhibition of Staphylococcus aureus RnpA/RnpB-mediated tRNA cleavage after 15 mins by ethidium bromide staining based polyacrylamide gel electrophoresis
Method in brief: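 RNase P reconstituted from equimolar S. aureus RnpA and rnpB; inhibition of in vitro tRNA maturation (cleavage) measured.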

HepG2 = experiment: Cytotoxicity against human HepG2 cells assessed as reduction in cell viability after 24 hrs by MTT assay; assay type: cell-based; settings: hepg2, 24 h
Method in brief: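 Human HepG2 hepatocytes; overt cytotoxicity measured by MTT method. Value reported as the lowest concentration causing cytotoxicity.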

[2] = biological target: T1, Ribonuclease P protein component (Staphylococcus aureus, UniProt P0A0H5); experiment: Inhibition of Staphylococcus aureus RnpA-mediated mRNA degradation after 15 to 30 mins by ethidium bromide staining based agarose gel electrophoresis
T1 sequence (P0A0H5 whole entry): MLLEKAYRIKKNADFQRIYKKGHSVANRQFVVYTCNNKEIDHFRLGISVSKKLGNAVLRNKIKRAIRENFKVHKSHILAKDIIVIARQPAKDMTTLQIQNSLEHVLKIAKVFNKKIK
Method in brief: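 Recombinant S. aureus RnpA (≥97% purity) tested for inhibition of in vitro mRNA degradation.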

Staphylococcus aureus [3] = experiment: Antibacterial activity against Staphylococcus aureus UAMS-1 after 18 hrs by Mueller-Hinton broth analysis; assay type: functional; settings: UAMS-1, 18 h
Method in brief: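 S. aureus UAMS-1, a methicillin-sensitive osteomyelitis clinical isolate, tested by CLSI broth method in 96-well format. MIC taken as the lowest compound concentration with no visible growth.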

Staphylococcus aureus [4] = experiment: Potentiation of mupirocin-induced antibacterial activity against Staphylococcus aureus UAMS-1 assessed as mupirocin MIC at 8 ug/ml by checkerboard assay (reference value: 0.125 microg/ml); assay type: functional
Method in brief: (§1)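 Checkerboard assay: wells seeded with 1 × 10^5 CFU ml-1 S. aureus UAMS-1. Test compound in 2-fold steps (0, 0.5, 1, 2, 4, 8, 16, 32 µg/mL) crossed with mupirocin (0, 0.03125, 0.0625, 0.125 µg/mL). Plates incubated 18 h at 37 °C, then growth read. FICI = (MIC compound combined / MIC alone) + (MIC mupirocin combined / MIC mupirocin alone).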

Staphylococcus aureus [5] = experiment: Potentiation of mupirocin-induced antibacterial activity against Staphylococcus aureus UAMS-1 assessed as fractional inhibitory concentration index at 8 ug/ml by checkerboard assay; assay type: functional; method in brief: as §1
Staphylococcus aureus [6] = experiment: Potentiation of mupirocin-induced antibacterial activity against Staphylococcus aureus UAMS-1 assessed as fractional inhibitory concentration index at 4 ug/ml by checkerboard assay; assay type: functional; method in brief: as §1
Staphylococcus aureus [7] = experiment: Potentiation of mupirocin-induced antibacterial activity against Staphylococcus aureus UAMS-1 assessed as mupirocin MIC at 4 ug/ml by checkerboard assay (reference value: 0.125 microg/ml); assay type: functional; method in brief: as §1
Staphylococcus aureus [8] = experiment: Potentiation of mupirocin-induced antibacterial activity against Staphylococcus aureus UAMS-1 assessed as fractional inhibitory concentration index at 0.5 ug/ml by checkerboard assay; assay type: functional; method in brief: as §1
Staphylococcus aureus [9] = experiment: Potentiation of mupirocin-induced antibacterial activity against Staphylococcus aureus UAMS-1 assessed as fractional inhibitory concentration index at 16 ug/ml by checkerboard assay; assay type: functional; method in brief: as §1
Staphylococcus aureus [10] = experiment: Potentiation of mupirocin-induced antibacterial activity against Staphylococcus aureus UAMS-1 assessed as mupirocin MIC at 1 ug/ml by checkerboard assay (reference value: 0.125 microg/ml); assay type: functional; method in brief: as §1
Staphylococcus aureus [11] = experiment: Potentiation of mupirocin-induced antibacterial activity against Staphylococcus aureus UAMS-1 assessed as fractional inhibitory concentration index at 1 ug/ml by checkerboard assay; assay type: functional; method in brief: as §1
Staphylococcus aureus [12] = experiment: Potentiation of mupirocin-induced antibacterial activity against Staphylococcus aureus UAMS-1 assessed as mupirocin MIC at 2 ug/ml by checkerboard assay (reference value: 0.125 microg/ml); assay type: functional; method in brief: as §1

In the case of `CC(C)c1ccc(OCC(=O)NNC(=S)NC(=O)c2cc3cc(Cl)ccc3[nH]2)cc1`, the pIC50 [1] was 4.00 and the MTC (HepG2) was 256 µg/mL.

With `CC(C)c1ccc(OCC(=O)NNC(=S)NC(=O)c2cccnc2)cc1` the pIC50 [1] was 3.80 and the MTC (HepG2) was over 256 µg/mL.

`COc1ccc2[nH]c(C(=O)NC(=S)NNC(=O)COc3ccc(C(C)C)cc3)cc2c1` showed an MTC (HepG2) of 32 µg/mL.

Compound `Cc1ccoc1C(=O)NC(=S)NNC(=O)COc1ccc(C(C)C)cc1` has a pIC50 [1] of 3.82 and an MTC (HepG2) of over 128 µg/mL.

For `CC(C)c1ccc(OCC(=O)NNC(=S)NC(=O)c2ccccc2)cc1`, the pIC50 [2] was under 3.30, the pIC50 [1] was 3.46 and the MIC (Staphylococcus aureus [3]) was 64 µg/mL (≈ 172 µM). It also gave an MTC (HepG2) of 512 µg/mL.

In the case of `CC(C)c1ccc(OCC(=O)NNC(=S)NC(=O)c2c[nH]c3ccccc23)cc1`, the pIC50 [1] was 4.05, the MTC (HepG2) was over 128 µg/mL and the MIC (Staphylococcus aureus [4]) was 0.0625 µg/mL. For the same compound, the “fractional inhibitory concentration index (FICI)” value (Staphylococcus aureus [5]) was 0.5.

`CC(C)c1ccc(OCC(=O)NNC(=S)NC(=O)c2cc3ccccc3n2C)cc1` gave a pIC50 [1] of 4.30 and an MTC (HepG2) of over 256 µg/mL.

For `Cc1ccc(C(=O)NC(=S)NNC(=O)COc2ccc(C(C)C)cc2)o1`, the pIC50 [1] was 3.98, the MTC (HepG2) was over 128 µg/mL and the “fractional inhibitory concentration index (FICI)” value (Staphylococcus aureus [6]) was 0.5. The MIC (Staphylococcus aureus [7]) was 0.0312 µg/mL and the “fractional inhibitory concentration index (FICI)” value (Staphylococcus aureus [8]) was 0.53.

`CC(C)c1ccc(OCC(=O)NNC(=S)NC(=O)c2coc3ccccc23)cc1` gave a pIC50 [2] of under 3.60, a pIC50 [1] of 4.60 and an MIC (Staphylococcus aureus [3]) of 128 µg/mL (≈ 311 µM). For the same compound, the MTC (HepG2) was 128 µg/mL.

Compound `CC(C)c1ccc(OCC(=O)NNC(=S)NC(=O)c2ccno2)cc1` has a pIC50 [1] of under 3.30 and an MTC (HepG2) of over 128 µg/mL.

Compound `CC(C)c1ccc(OCC(=O)NNC(=S)NC(=O)c2nc3ccccc3[nH]2)cc1` has a pIC50 [1] of 4.05 and an MTC (HepG2) of 512 µg/mL.

Compound `CC(C)c1ccc(OCC(=O)NNC(=S)NC(=O)c2cc3ccccc3o2)cc1` has a pIC50 [1] of 6.00, an MIC (Staphylococcus aureus [3]) of 32 µg/mL (≈ 77.8 µM) and an MTC (HepG2) of over 128 µg/mL. For the same compound, the fractional inhibitory concentration index (FICI) (Staphylococcus aureus [6]) was 0.25, the MIC (Staphylococcus aureus [4]) was 0.0312 µg/mL and the “fractional inhibitory concentration index (FICI)” value (Staphylococcus aureus [8]) was 0.508.

In the case of `CC(C)c1ccc(OCC(=O)NNC(=S)NC(=O)c2ccccn2)cc1`, the pIC50 [1] was 6.00, the MTC (HepG2) was over 128 µg/mL and the MIC (Staphylococcus aureus [4]) was 0.0625 µg/mL. The “fractional inhibitory concentration index (FICI)” value (Staphylococcus aureus [5]) was 0.5, the “fractional inhibitory concentration index (FICI)” value (Staphylococcus aureus [8]) was 0.516 and the “fractional inhibitory concentration index (FICI)” value (Staphylococcus aureus [9]) was 0.625.

`CC(C)c1ccc(OCC(=O)NNC(=S)NC(=O)/C=C/c2cc3ccccc3o2)cc1` gave a pIC50 [1] of 4.59, an MIC (Staphylococcus aureus [3]) of over 256 µg/mL and an MTC (HepG2) of 256 µg/mL.

Work on `CC(C)c1ccc(OCC(=O)NNC(=S)NC(=O)c2cc3cc(F)ccc3[nH]2)cc1` yielded a pIC50 [2] of over 4.30, a pIC50 [1] of over 4.30 and an MTC (HepG2) of 256 µg/mL.

`CC(C)c1ccc(OCC(=O)NNC(=S)NC(=O)c2ccsc2)cc1` gave a pIC50 [1] of 3.40 and an MTC (HepG2) of over 256 µg/mL.

Work on `CC(C)c1ccc(OCC(=O)NNC(=S)NC(=O)c2cc3ccccc3[nH]2)cc1` yielded a pIC50 [1] of 6.30, an MTC (HepG2) of over 256 µg/mL and an MIC (Staphylococcus aureus [10]) of 0.0625 µg/mL. For the same compound, the “fractional inhibitory concentration index (FICI)” value (Staphylococcus aureus [11]) was 0.56.

`COc1ccc2cc(C(=O)NC(=S)NNC(=O)COc3ccc(C(C)C)cc3)[nH]c2c1` showed a pIC50 [2] of 4.30, an MIC (Staphylococcus aureus [3]) of over 256 µg/mL and an MTC (HepG2) of over 512 µg/mL.

For `CC(C)c1ccc(OCC(=O)NNC(=S)NC(=O)Cc2ccco2)cc1`, the pIC50 [2] was 4.60 and the MTC (HepG2) was 32 µg/mL.

`CC(C)c1ccc(OCC(=O)NNC(=S)NC(=O)c2ccc(Br)o2)cc1` showed a pIC50 [1] of 4.40, an MTC (HepG2) of over 128 µg/mL and an MIC (Staphylococcus aureus [12]) of 0.0625 µg/mL. For the same compound, the “fractional inhibitory concentration index (FICI)” value (Staphylococcus aureus [5]) was 0.375 and the “fractional inhibitory concentration index (FICI)” value (Staphylococcus aureus [8]) was 0.516.

`CC(C)c1ccc(OCC(=O)NNC(=S)NC(=O)c2cc3ccc(Cl)cc3[nH]2)cc1` showed a pIC50 [1] of over 4.30 and an MTC (HepG2) of 32 µg/mL.

`CC(C)c1ccc(OCC(=O)NNC(=S)NC(=O)c2ccoc2)cc1` gave a pIC50 [2] of 3.60, a pIC50 [1] of 3.82 and an MTC (HepG2) of 16 µg/mL.

With `CC(C)c1ccc(OCC(=O)NNC(=S)NC(=O)c2cnco2)cc1` the pIC50 [1] was 4.30 and the MTC (HepG2) was 64 µg/mL.

`CC(C)c1ccc(OCC(=O)NNC(=S)NC(=O)c2ccc(-c3ccccc3)o2)cc1` showed a pIC50 [2] of 4.40, a pIC50 [1] of 4.30 and an MIC (Staphylococcus aureus [3]) of 64 µg/mL (≈ 146 µM). It also gave an MTC (HepG2) of 64 µg/mL.

In the case of `CC(C)c1ccc(OCC(=O)NNC(=S)NC(=O)c2ccco2)cc1`, the pIC50 [1] was 3.85, the MIC (Staphylococcus aureus [3]) was 16 µg/mL (≈ 44.3 µM) and the MTC (HepG2) was over 128 µg/mL. For the same compound, the “fractional inhibitory concentration index (FICI)” value (Staphylococcus aureus [6]) was 0.49 and the MIC (Staphylococcus aureus [7]) was 0.0625 µg/mL.

For `CC(C)c1ccc(OCC(=O)NNC(=S)NC(=O)c2ccncc2)cc1`, the pIC50 [1] was 3.82 and the MTC (HepG2) was over 512 µg/mL.

Work on `CC(C)c1ccc(OCC(=O)NNC(=S)NC(=O)c2ccc[nH]2)cc1` yielded a pIC50 [2] of under 3.60, a pIC50 [1] of 4.60 and an MIC (Staphylococcus aureus [3]) of 16 µg/mL (≈ 44.4 µM). The MTC (HepG2) was 16 µg/mL.

Compound `Cc1cc(/C=C(/C#N)C(=O)Nc2cccc(Br)c2)c(C)n1-c1ccc(C(=O)O)cc1` has a pIC50 [2] of 4.00, a pIC50 [1] of 3.76 and an MIC (Staphylococcus aureus [3]) of 32 µg/mL (≈ 68.9 µM). It also gave an MTC (HepG2) of 25 µg/mL.

Compound `CC(C)c1ccc(OCC(=O)NNC(=S)NC(=O)c2cccs2)cc1` has a pIC50 [2] of 3.60, a pIC50 [1] of 4.60 and an MIC (Staphylococcus aureus [3]) of 64 µg/mL (≈ 170 µM). The MTC (HepG2) was over 256 µg/mL.

With `CC(C)c1ccc(OCC(=O)NNC(=S)NC(=O)/C=C/c2ccco2)cc1` the pIC50 [1] was 4.49 and the MTC (HepG2) was over 256 µg/mL.

In the case of `CC(C)c1ccc(OCC(=O)NNC(=S)NC(=O)c2cc3ccccc3s2)cc1`, the pIC50 [1] was 4.00 and the MTC (HepG2) was 512 µg/mL.
